Converted amounts (≈) assume the structure as drawn. The source made the active and inactive calls. No cut-off for these calls is given here.
Assays:
Escherichia coli [1] = experiment: Induction of membrane depolarization in Escherichia coli ATCC 8739 incubated for 2 hrs by [DiSC3(5)] probe based fluorescence assay; assay type: functional, organism-based
Summary of the method: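 E. coli ATCC8739 grown 2 h at 37°C in Mueller-Hinton broth, washed and resuspended in 20 mM glucose/5 mM HEPES pH 7.2 to OD600 0.05. DiSC3(5) added at 0.6 µM final and preincubated at 37°C until fluorescence stabilized. Compound added at 0.19–12.5 µM final; fluorescence (ex 620, em 670 nm) followed over 30 min. Duplicate, three independent experiments.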

Escherichia coli [2] = experiment: Antimicrobial activity against Escherichia coli ATCC 8739 assessed as induction of blisters and protruding vesicles on cell surface at 1 to 8 times MIC incubated for 60 mins by surface electron microscopy; assay type: functional, organism-based
Escherichia coli [3] = experiment: Antimicrobial activity against Escherichia coli ATCC 8739 assessed as induction of spherical elements around bacteria at 1 to 8 times MIC incubated for 60 mins by surface electron microscopy; assay type: functional, organism-based
Escherichia coli [4] = experiment: Antimicrobial activity against Escherichia coli ATCC 8739 assessed as increase in region of cellular aggregation at 1 to 8 times MIC incubated for 60 mins by surface electron microscopy; assay type: functional, organism-based
Bacillus subtilis [5] = experiment: Antimicrobial activity against Bacillus subtilis ATCC 6633 assessed as inhibition of microbial growth incubated for 24 hrs; assay type: functional; conditions: ATCC 6633, 24 h
Summary of the method: (§1)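 Broth microdilution. Strains grown overnight on TSA at 37°C, suspended to 10⁸ CFU/mL in Tryptone-Sel, then diluted to 10⁶ CFU/mL in double-strength Mueller-Hinton broth. Two-fold serial dilutions in sterile water (pH 7.4–7.7) mixed 1:1 with inoculum. Incubation 24 h at 37°C. MIC is the lowest concentration inhibiting growth. Duplicate wells, three independent experiments.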

Staphylococcus aureus [6] = experiment: Antimicrobial activity against Staphylococcus aureus ATCC 6538 assessed as inhibition of microbial growth incubated for 24 hrs; assay type: functional; conditions: ATCC 6538, 24 h; summary of the method: as §1
Enterococcus faecalis [7] = experiment: Antimicrobial activity against Enterococcus faecalis ATCC 29121 assessed as inhibition of microbial growth incubated for 24 hrs; assay type: functional; conditions: ATCC 29121, 24 h; summary of the method: as §1
Escherichia coli [8] = experiment: Antimicrobial activity against Escherichia coli ATCC 8739 assessed as inhibition of microbial growth incubated for 24 hrs; assay type: functional; conditions: ATCC 8739, 24 h; summary of the method: as §1
Pseudomonas aeruginosa [9] = experiment: Antimicrobial activity against Pseudomonas aeruginosa ATCC 9027 assessed as inhibition of microbial growth incubated for 24 hrs; assay type: functional; conditions: ATCC 9027, 24 h; summary of the method: as §1
Candida albicans [10] = experiment: Antimicrobial activity against Candida albicans ATCC 10231 assessed as inhibition of microbial growth incubated for 48 hrs; assay type: functional; conditions: ATCC 10231, 48 h
Summary of the method: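 C. albicans grown 48 h on Sabouraud at 20–25°C, suspended to 10⁸ CFU/mL, then diluted to 10⁶ CFU/mL in double-strength Mueller-Hinton broth. Two-fold serial dilutions in water (pH 7.4–7.7) mixed 1:1 with inoculum. Incubation 48 h at 25°C. MIC is the lowest concentration inhibiting growth. Duplicate wells, three independent experiments.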

[11] = Hemolytic activity in human RBC assessed as induction of hemolysis incubated for 1 hr; assay type: cell-based, Erythrocyte; conditions: red blood cells (erythrocytes), read-out: HD50
Summary of the method: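 Human RBCs washed in PBS and used at 5% packed cell volume, mixed 1:1 with two-fold serial dilutions in PBS (pH 7.4–7.7). Incubation 1 h at 37°C, then centrifugation at 1500g for 10 min at 5°C. Supernatant absorbance read at 490 nm against PBS (0%) and 1% SDS/Tris (100%) controls. HC50 from three independent experiments, double duplicate.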

Bacillus subtilis [12] = experiment: Microbicidal activity against Bacillus subtilis ATCC 6633 assessed as inhibition of colony growth incubated for 24 hrs followed by replating and further incubated for 24 hrs; assay type: functional; conditions: ATCC 6633, 24 h
Staphylococcus aureus [13] = experiment: Microbicidal activity against Staphylococcus aureus ATCC 6538 assessed as inhibition of colony growth incubated for 24 hrs followed by replating and further incubated for 24 hrs; assay type: functional; conditions: ATCC 6538, 24 h
Enterococcus faecalis [14] = experiment: Microbicidal activity against Enterococcus faecalis ATCC 29121 assessed as inhibition of colony growth incubated for 24 hrs followed by replating and further incubated for 24 hrs; assay type: functional; conditions: ATCC 29121, 24 h
Escherichia coli [15] = experiment: Microbicidal activity against Escherichia coli ATCC 8739 assessed as inhibition of colony growth incubated for 24 hrs followed by replating and further incubated for 24 hrs; assay type: functional; conditions: ATCC 8739, 24 h
Pseudomonas aeruginosa [16] = experiment: Microbicidal activity against Pseudomonas aeruginosa ATCC 9027 assessed as inhibition of colony growth incubated for 24 hrs followed by replating and further incubated for 24 hrs; assay type: functional; conditions: ATCC 9027, 24 h
Candida albicans [17] = experiment: Microbicidal activity against Candida albicans ATCC 10231 assessed as inhibition of colony growth incubated for 48 hrs followed by replating and further incubated for 48 hrs; assay type: functional; conditions: ATCC 10231, 48 h
Escherichia coli [18] = experiment: Antimicrobial activity against Escherichia coli ATCC 8739 assessed as reduction in viable bacterial cell count at 1 times MIC incubated up to 120 mins by time kill assay relative to control; assay type: functional
Escherichia coli [19] = experiment: Antimicrobial activity against Escherichia coli ATCC 8739 assessed as reduction in viable bacterial cell count at 8 times MIC incubated up to 120 mins by time kill assay relative to control; assay type: functional
Escherichia coli [20] = experiment: Antimicrobial activity against Escherichia coli ATCC 8739 assessed as reduction in viable bacterial cell count at 4 to 8 times MIC incubated for 40 to 60 mins by time kill assay relative to control; assay type: functional, organism-based
Escherichia coli [21] = experiment: Antimicrobial activity against Escherichia coli ATCC 8739 assessed as effect on bacterial morphology by measuring bacterial length at 1 to 8 times MIC incubated for 60 mins by surface electron microscopy (reference value: 2 micrometer); assay type: functional
Escherichia coli [22] = experiment: Antimicrobial activity against Escherichia coli ATCC 8739 assessed as inhibition of microbial growth measured after 8 passes in presence of sublethal compound concentration concentrations; assay type: functional

With `CC(=O)N[C@@H](CCCNC(=N)N)c1nc(C)sc1C(=O)N[C@@H](C)c1nc(CCCNC(=N)N)sc1C(=O)N[C@@H](C)c1nc(C)sc1C(=O)N[C@@H](CCCNC(=N)N)c1nc(C)sc1C(=O)N[C@@H](C)c1nc(CCCNC(=N)N)sc1C(=O)N[C@@H](C)c1nc(C)sc1C(=O)N[C@@H](CCCNC(=N)N)c1nc(C)sc1C(=O)N[C@@H](C)c1nc(CCCNC(=N)N)sc1C(=O)N[C@@H](C)c1nc(C)sc1C(=O)N[C@@H](CCCNC(=N)N)c1nc(C)sc1C(=O)N[C@@H](C)c1nc(CCCNC(=N)N)sc1C(=O)N[C@@H](C)c1nc(C)sc1C(N)=O` the Activity (Escherichia coli [1]) was “Dose-dependent effect”, the Activity (Escherichia coli [2]) was “Active” and the Activity (Escherichia coli [3]) was “Dose-dependent effect”. The Activity (Escherichia coli [4]) was “Active”, the MIC (Bacillus subtilis [5]) was 0.6 µM and the MIC (Staphylococcus aureus [6]) was 3.1 µM. For the same compound, the MIC (Enterococcus faecalis [7]) was 20.8 µM, the MIC (Escherichia coli [8]) was 1.8 µM and the MIC (Pseudomonas aeruginosa [9]) was 4.2 µM. For the same compound, the MIC (Candida albicans [10]) was 6.2 µM, the HC50 at 1 h [11] was greater than 100 µM and the MBC (Bacillus subtilis [12]) was 0.8 µM (≈ 2.21 µg/mL). For the same compound, the MBC (Staphylococcus aureus [13]) was 7.8 µM (≈ 21.5 µg/mL), the MBC (Enterococcus faecalis [14]) was 25 µM (≈ 69 µg/mL) and the MBC (Escherichia coli [15]) was 2.3 µM (≈ 6.34 µg/mL). It also gave an MBC (Pseudomonas aeruginosa [16]) of 4.7 µM (≈ 13 µg/mL), an MBC (Candida albicans [17]) of 6.2 µM (≈ 17.1 µg/mL) and an Activity (Escherichia coli [18]) of 0.95 log10CFU/ml. The Activity (Escherichia coli [19]) was 4.73 log10CFU/ml, the Activity (Escherichia coli [20]) was “Active” and the Activity (Escherichia coli [21]) was 1.3 um. For the same compound, the MIC (Escherichia coli [22]) was “Active”.
